Source: the RNAGym collection of RNA variant scans (doi:10.1126/science.aae0568)
This sample holds only a part of the variants without activity.

B1: tRNA (parent)
chain: GUUCCGUUGGCGUAAUGGUAACGCGUCUCCCUCCUAAGGAGAAGACUGCGGGUUCGAGUCCCGUACGGAACG

Variants of: B1
Test: yeast fitness relative to wild type (ratio to wild type); higher = fitter; tRNA-Arg(CCU), competitive growth, 37 C, YPD
How it was run: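 Gene amplicons from the start population and from each of six end populations were read by 100-nucleotide paired-end sequencing. Those end populations came from pooled Saccharomyces cerevisiae strains carrying tRNA-Arg(CCU) gene variants at the native locus, competed in YPD at 37°C for 24 hours. Fitness relative to wild type was worked out from changes in genotype frequencies. Genotypes needed ≥ 100 starting reads, and estimates < 0.5 were set to 0.5.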

A15G U16C C34U G44C C61U and A15U C22G C31U A57C cannot be ordered by yeast fitness: at most 0.5 for the first, at most 0.5 for the second.

A15U A20G U28A C33G and A15U C30G G50A cannot be ordered by yeast fitness: at most 0.5 for the first, at most 0.5 for the second.

A15U G18A U35C G58A and A15G G51A A65U cannot be ordered by yeast fitness: at most 0.5 for the first, at most 0.5 for the second.

First: A15U C27A C62U A65C A69C
Second: A15U A21G C49U
The yeast fitness of the first is lower: at most 0.5 for the first, 0.556 for the second.

A15U C27A G56C G63A and A15U A57C A65U A69C cannot be ordered by yeast fitness: at most 0.5 for the first, at most 0.5 for the second.

Compared with A15U C30U G52A A65U, A15G G41A A69U is higher in yeast fitness: at most 0.5 for the first, 0.615 for the second.

A15U A42U C46U C55G and A15U C31U U35A A36C U53A G68C cannot be ordered by yeast fitness: at most 0.5 for the first, at most 0.5 for the second.

A15U C24G A42C A43C and A15U C24G G56A cannot be ordered by yeast fitness: at most 0.5 for the first, at most 0.5 for the second.

A15U G23C A45U G52A and A15U C33U U64G A70C cannot be ordered by yeast fitness: at most 0.5 for the first, at most 0.5 for the second.

A15G U19A U28A G63A and A15U C27U G39A G48A cannot be ordered by yeast fitness: at most 0.5 for the first, at most 0.5 for the second.

A15U C29A G50C and A15U G23A G68C cannot be ordered by yeast fitness: at most 0.5 for the first, at most 0.5 for the second.

Going from A15U C34G C55U A69C to A15U A21G, the yeast fitness rises from at most 0.5 to 0.785.

Compared with A15G G50A A57G, A15U G17A is higher in yeast fitness: 0.584 for the first, 0.707 for the second.

Compared with A15U C27A, A15U C27U is higher in yeast fitness: 0.593 for the first, 0.699 for the second.

A15U C60G A65U and A15U C24G U32C A42C A43C cannot be ordered by yeast fitness: at most 0.5 for the first, at most 0.5 for the second.

A15U C34G A37G A40C U64C and A15U A43C G48A G68C cannot be ordered by yeast fitness: at most 0.5 for the first, at most 0.5 for the second.

Going from A15U A43U G48A G68C to A15U G25A G68A, the yeast fitness rises from at most 0.5 to 0.698.

First: A15U C33G C34G A45U G51A
Second: A15U C33A A37G U53C
The yeast fitness of the first is lower: at most 0.5 for the first, 0.668 for the second.

A15U C34G A37G A40C C62U A65U and A15G U47G G56A cannot be ordered by yeast fitness: at most 0.5 for the first, at most 0.5 for the second.

Compared with A15U C31U, A15U C31A is lower in yeast fitness: 0.707 for the first, 0.588 for the second.

Going from A15U C31G to A15U A65C, the yeast fitness rises from 0.676 to 0.698.

A15G U26C U32A C34U G38C G51A A57C C66U and A15U A45C C49G G58C cannot be ordered by yeast fitness: at most 0.5 for the first, at most 0.5 for the second.

Going from A15U A36U A40U G68C to A15U C22U G44C, the yeast fitness falls from 0.643 to at most 0.5.

Compared with A15U C62G, A15G G41C A45G is lower in yeast fitness: 0.646 for the first, at most 0.5 for the second.

First: A15U A20C C34A G68C
Second: A15U G18C C29G U64A A69C
The yeast fitness of the first is lower: at most 0.5 for the first, 0.598 for the second.

Compared with A15G G56C C61U, A15U C66U A70U is higher in yeast fitness: at most 0.5 for the first, 0.604 for the second.

A15U C24G U32A G41A and A15U C33U G56A cannot be ordered by yeast fitness: at most 0.5 for the first, at most 0.5 for the second.

First: A15G U54G
Second: A15G U54C
The yeast fitness of the first is lower: 0.612 for the first, 0.905 for the second.

First: A15G U54A
Second: A15U C46U A65U G68C
The yeast fitness of the first is higher: 0.648 for the first, at most 0.5 for the second.

First: A15U A40U G52A
Second: A15U C31G U53A C55U A57C C60G G67C
The yeast fitness of the first is lower: at most 0.5 for the first, 0.546 for the second.

A15U C30U A57G and A15U G23C A40U G63C cannot be ordered by yeast fitness: at most 0.5 for the first, at most 0.5 for the second.

Compared with A15U G25A G44C G67U, A15U A40U C61U A70G is higher in yeast fitness: 0.522 for the first, 0.718 for the second.

First: A15G U32A G38A
Second: A15U C31U C46G G63A A65G A70U
The yeast fitness of the first is higher: 0.525 for the first, at most 0.5 for the second.

Compared with A15U A20G G52C A65U G67C, A15G G48A A70C is higher in yeast fitness: at most 0.5 for the first, 0.748 for the second.

Compared with A15U C33U A36G C62G A69C, A15U C27A C49G U64A is higher in yeast fitness: at most 0.5 for the first, 0.639 for the second.

A15G U19C C46G C55U and A15G U54A C62U cannot be ordered by yeast fitness: at most 0.5 for the first, at most 0.5 for the second.

Compared with A15G U16C A20C A21U U26C, A15U C46U is higher in yeast fitness: at most 0.5 for the first, 0.978 for the second.

Compared with A15U C46A, A15U C46G is higher in yeast fitness: 0.719 for the first, 0.825 for the second.

Going from A15G G39C A40C to A15G U53C C61G, the yeast fitness falls from 0.622 to at most 0.5.

A15G G44C U59A and A15U A20G C27U C30A cannot be ordered by yeast fitness: at most 0.5 for the first, at most 0.5 for the second.

A15U C22A G23A C24A C46A and A15U G23C C34G C55G cannot be ordered by yeast fitness: at most 0.5 for the first, at most 0.5 for the second.

A15U C22G C31U U64A G68C A70U and A15U G17C A37U cannot be ordered by yeast fitness: at most 0.5 for the first, at most 0.5 for the second.

Going from A15G G39C A42C to A15U C29U C46U, the yeast fitness rises from 0.553 to 0.667.

Going from A15U C24G C30U to A15U G23C U28G U32C A36U G38A C55A, the yeast fitness rises from 0.608 to 0.689.

First: A15U G18A C27U U35C G41A C49U U53A
Second: A15U C24A C29G
The yeast fitness of the first is higher: 0.603 for the first, at most 0.5 for the second.

Compared with A15U C33G, A15U A20C G23A G50C is higher in yeast fitness: 0.551 for the first, 0.577 for the second.

First: A15U A69U
Second: A15U A20U G56C
The yeast fitness of the first is higher: 0.696 for the first, at most 0.5 for the second.

A15G U26C G63A and A15U C27G U59C cannot be ordered by yeast fitness: at most 0.5 for the first, at most 0.5 for the second.

First: A15G G41C
Second: A15G U26A C60U A70C
The yeast fitness of the first is higher: 0.827 for the first, 0.52 for the second.

Compared with A15U C55G U64C A65C, A15G G58C G68A is higher in yeast fitness: at most 0.5 for the first, 0.593 for the second.

Compared with A15U C31G C34U A40C, A15U C24U A37U is lower in yeast fitness: 0.531 for the first, at most 0.5 for the second.

A15U G23C C33A G63C G68U and A15G U28C A37C cannot be ordered by yeast fitness: at most 0.5 for the first, at most 0.5 for the second.

Going from A15G U26G to A15G U26C, the yeast fitness rises from 0.703 to 0.802.

A15G U26G C30U and A15U A20C G48A A69C cannot be ordered by yeast fitness: at most 0.5 for the first, at most 0.5 for the second.

Compared with A15U A40U C49U, A15G G44C C61U is higher in yeast fitness: 0.599 for the first, 0.607 for the second.

Going from A15U A21C C29A U32A to A15U G23U C24G, the yeast fitness falls from 0.728 to at most 0.5.

A15G G41C G51C and A15U A57C A65G cannot be ordered by yeast fitness: at most 0.5 for the first, at most 0.5 for the second.

First: A15G G67A A69U
Second: A15U C30G G38A U54C
The yeast fitness of the first is higher: 0.637 for the first, 0.553 for the second.

A15G U35A A57G G58U C62G and A15U A21C G52A cannot be ordered by yeast fitness: at most 0.5 for the first, at most 0.5 for the second.

A15U G23C C33A C66U G68C and A15G G52C A70U cannot be ordered by yeast fitness: at most 0.5 for the first, at most 0.5 for the second.

Compared with A15U A65U A70C, A15U C30U A40G C55U is higher in yeast fitness: at most 0.5 for the first, 0.653 for the second.

A15U A42U C49G C60A and A15U C34A A40U G52A G68A cannot be ordered by yeast fitness: at most 0.5 for the first, at most 0.5 for the second.

Going from A15U C24G C30U A57U A69C to A15U G25A C46U G56A, the yeast fitness rises from at most 0.5 to 1.04.

A15U A42C U47A G63C A69C and A15U C31G C33G A42U cannot be ordered by yeast fitness: at most 0.5 for the first, at most 0.5 for the second.

A15U C31A A70G and A15G G39C C62U G63C cannot be ordered by yeast fitness: at most 0.5 for the first, at most 0.5 for the second.

A15G G48C G51A and A15U C22U A57U cannot be ordered by yeast fitness: at most 0.5 for the first, at most 0.5 for the second.

A15G G56C C66G and A15G U28G A42U G48A cannot be ordered by yeast fitness: at most 0.5 for the first, at most 0.5 for the second.

Compared with A15U A20C G50C, A15U A70G is higher in yeast fitness: at most 0.5 for the first, 0.663 for the second.

Going from A15U A70C to A15U A70U, the yeast fitness falls from 0.867 to 0.836.

A15G U35G A45U and A15U A43U C55G cannot be ordered by yeast fitness: at most 0.5 for the first, at most 0.5 for the second.

A15U C22A A43G G51C U59C C62U G68U and A15U A43U C46G C61A cannot be ordered by yeast fitness: at most 0.5 for the first, at most 0.5 for the second.

First: A15G G63C A69U
Second: A15U C31A C49G
The yeast fitness of the first is higher: 0.651 for the first, 0.576 for the second.

A15U A20C G23A G50C G63A and A15U G23C A45U C62A cannot be ordered by yeast fitness: at most 0.5 for the first, at most 0.5 for the second.

A15U C22G C31U C60A and A15G U35A C62A G63C cannot be ordered by yeast fitness: at most 0.5 for the first, at most 0.5 for the second.

A15U G18C A36G A37C G50A and A15G G39C U54C C55U cannot be ordered by yeast fitness: at most 0.5 for the first, at most 0.5 for the second.

Compared with A15U G25A G44C G52A, A15U C46U U54C is higher in yeast fitness: at most 0.5 for the first, 0.684 for the second.

First: A15U C31A C62U
Second: A15G G63C A65G
The yeast fitness of the first is higher: 0.573 for the first, 0.543 for the second.

Going from A15U C30G C34U to A15U C29G C34U C66U, the yeast fitness falls from 0.71 to at most 0.5.

Compared with A15U C24A G25A U47C G52C, A15G G41A C49A C66A is higher in yeast fitness: at most 0.5 for the first, 0.53 for the second.

A15U G23C A37G and A15U A45C C55U cannot be ordered by yeast fitness: at most 0.5 for the first, at most 0.5 for the second.

Compared with A15U C29U C66A, A15G U64C is higher in yeast fitness: 0.57 for the first, 0.976 for the second.

A15U C33G G52A A65G and A15G U32A G52C G68A cannot be ordered by yeast fitness: at most 0.5 for the first, at most 0.5 for the second.

A15U C29A C49G A69U and A15G U47G A69C cannot be ordered by yeast fitness: at most 0.5 for the first, at most 0.5 for the second.

Work on A15G U32C yielded a yeast fitness of 0.983.
